Screens: PubChem, Johns Hopkins Ion Channel Center
Compounds with a hit are over-represented: about 3.7% of the library has one in this group of screens.
KCNQ1 pot – potentiates or activates the human KCNQ1 potassium channel. CHO-K1 KCNQ1, thallium flux FluxOR fluorescence; stronger effect = higher value. 310,000 tested, 0.35% active. B-score at 10 µM. AID 2648;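 active means fluorescence ratio B-score, a plate-corrected score, at least three library SD, with initial intensity B-score within 5 SD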
Target sequence (P51787 whole entry, looked up): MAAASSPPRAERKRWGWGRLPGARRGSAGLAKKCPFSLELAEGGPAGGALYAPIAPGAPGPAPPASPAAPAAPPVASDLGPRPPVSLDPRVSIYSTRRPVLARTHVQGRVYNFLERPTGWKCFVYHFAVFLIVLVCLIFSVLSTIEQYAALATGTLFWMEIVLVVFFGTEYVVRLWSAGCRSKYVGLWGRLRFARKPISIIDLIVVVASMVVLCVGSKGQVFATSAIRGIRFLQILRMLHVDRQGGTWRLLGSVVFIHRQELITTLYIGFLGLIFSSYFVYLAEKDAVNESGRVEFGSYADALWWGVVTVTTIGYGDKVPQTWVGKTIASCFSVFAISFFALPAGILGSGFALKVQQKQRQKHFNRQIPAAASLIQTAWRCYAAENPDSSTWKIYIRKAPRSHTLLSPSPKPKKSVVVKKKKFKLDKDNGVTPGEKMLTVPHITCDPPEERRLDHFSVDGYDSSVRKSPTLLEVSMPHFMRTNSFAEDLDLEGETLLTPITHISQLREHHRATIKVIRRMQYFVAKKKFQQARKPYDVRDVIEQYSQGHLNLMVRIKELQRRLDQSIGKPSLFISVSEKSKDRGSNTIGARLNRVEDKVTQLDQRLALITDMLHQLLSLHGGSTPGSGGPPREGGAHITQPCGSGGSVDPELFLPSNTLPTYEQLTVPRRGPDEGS
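Schedule – 37 °C overnight plating, 90-min dark dye load, 20-min compound pretreatment · System – stable KCNQ1 CHO-K1 line · Probe or stimulus – thallium- and potassium-containing depolarizing buffer · Measured by – kinetic FluxOR fluorescence, 10 s baseline plus 110 s post-stimulus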
KCNK3 block – human KCNK3 channel inhibition, primary screen; B-score at 10 µM; CHO-KCNK3 thallium flux, FluxOR fluorescence; stronger effect = lower value; AID 602410; 340,000 tested, 0.84% active; O14649;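 active means B-score under library mean minus 4 SD, starting fluorescence ratio at most library mean plus 5 SD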;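 further: more negative B-score means stronger inhibition of thallium flux through KCNK3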
KCNK9 block – blocks the human KCNK9 two-pore domain potassium channel | B-score at 10 µM | HEK293 KCNK9, FluxOR thallium flux fluorescence; stronger effect = lower value | AID 488922 | 310,000 tested, 1.2% active;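 active means ratio B-score over 3 SD below the library mean, with starting fluorescence within 5 SD of its mean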;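 further: negative B-score means less thallium flux so channel inhibition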
KCNQ1 block – blocks the human KCNQ1 potassium channel | B-score at 10 µM | 310,000 tested, 1.3% active | CHO-K1 KCNQ1, FluxOR thallium flux fluorescence; stronger effect = higher value | P51787;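 active means compounds whose thallium flux B-score, printed positive for inhibition, exceeds three library SD while starting fluorescence stays within three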;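 further: channel opened by potassium depolarization with thallium stimulus after 20 min compound exposure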
hERG protect – compounds protecting human hERG from proarrhythmic drug block; Q12809; CHO-hERG, FluxOR thallium flux, dofetilide IC70 present; activation (rescue from dofetilide block), less the hit threshold, % at 10 µM; 310,000 tested, 0.51% active;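 active means activation above the mean of controls blocked by dofetilide plus 5 SD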;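 further: thallium influx through hERG after potassium depolarization seen as dye fluorescence rise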
Kir21 block – inhibitors of mouse Kir2.1 inward-rectifier potassium channel; P35561; HEK293-Kir2.1, FluxOR thallium flux fluorescence; stronger effect = lower value; B-score at 10 µM; 310,000 tested, 0.85% active;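 active means fluorescence ratio B-score at or below minus 3 SD of library scores, with starting-brightness B-score within 2 SD, cut at about -4.2 in these data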;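 further: channel flux triggered by added potassium and thallium sulfate stimulus; B-score of peak minus minimum fluorescence over baseline after thallium stimulus; more negative B-score means stronger Kir2.1 block with less thallium influx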
Large screens that a line does not name were inactive; ! = a repeat was not active.

CC(C)(C)c1cc(C(=O)NNC(=O)c2ccc(Cl)cc2)no1	KCNQ1 pot 18, hERG protect 5.7
Cc1ccc(N=Cc2c(O)n(-c3cc(Cl)ccc3N3CCOCC3)c(=O)c3ccccc23)cc1C	KCNQ1 block 10
COc1ccc(-n2c(SCC(=O)Nc3ccc(C)cc3)nc(O)c(Cc3ccccc3)c2=O)cc1	none
CC(C)CCNC(=O)NC(=O)COC(=O)C1CCN(S(=O)(=O)c2ccccc2F)CC1	none
Cn1c(=O)c(N=O)c(N)n(Cc2ccccc2)c1=S	none
N#CCc1ccc(NS(=O)(=O)c2ccc(C3CCCCC3)cc2)cc1	KCNK9 block -6.94
N/C(=N\O)c1cn(Cc2ccccc2Cl)c2ccccc12	none
O=C(NCC1CCCO1)c1ccccc1-c1nc(-c2ccc(Cl)cc2)no1 (centres undefined)	KCNQ1 block 6
CCCCN(CCCC)c1nc2ccccc2nc1C(C#N)C(=O)NCCCOC (centres undefined)	KCNQ1 block 15
O=C(CCCc1ccncc1)c1ccccc1	none (no result: KCNQ1 pot, KCNK9 block, KCNQ1 block, hERG protect, Kir21 block)
CC1(C)CC(=O)C=C(Nc2ccc(C(=O)O)c(O)c2)C1	none
CN(CCOc1ccccc1)CC(=O)Nc1ccc([N+](=O)[O-])cc1Cl	none
CN(C[C@H](Cc1ccccc1)N(C[C@H](Cc1ccccc1)N(CCC(C)(C)C)N=O)N=O)N=O	KCNQ1 block 8
COc1ccc(NC(=O)CSc2nnc(C3CC3)n2N)cc1	none
COc1cccc(C(=O)NNC(=O)C(=O)Nc2ccc(C)c(Cl)c2)c1	KCNQ1 pot 35, hERG protect 31.1
COc1cc(OC)cc(C(=O)N[C@H](C(=O)OCc2cc(=O)oc3cc(C)ccc23)C(C)C)c1	none
Cc1[nH]nc2c1/C(=N\O)CCC2	none
O=C(CN1CCN(S(=O)(=O)c2ccc(Cl)cc2)CC1)c1ccc(O)c(O)c1	none
Cc1cc(-c2nnc(SCC(=O)Nc3ccc(C(F)(F)F)cc3)n2C)no1	hERG protect 6.2
CN(C)c1ccc(C(C(=O)NCc2ccccc2)N(Cc2cccnc2)C(=O)c2snc(C(N)=O)c2N)cc1 (centres undefined)	KCNQ1 block 8
N#CC1(Cc2ccccc2Cl)c2ccccc2C=CN1C(=O)c1ccccc1 (centres undefined)	KCNQ1 block 8
CC(=O)c1ccc(N=C2C(=O)Nc3ccccc32)cc1	none
COc1ccc(S(=O)(=O)NCCSc2ccccc2)cc1OC	none
C[C@@H]1CN([C@H](C)CO)C(=O)c2cc(NC(=O)Nc3ccc4c(c3)OCO4)ccc2O[C@H]1CN(C)Cc1ccncc1	none (no result: KCNQ1 pot, KCNK9 block, KCNQ1 block, hERG protect, Kir21 block)
CCC1(C(=O)O)NC(c2cc(OC)ccc2O)C2C(=O)N(Cc3ccccc3)C(=O)C21 (centres undefined)	hERG protect 5.5
S=c1nc(C2CC2)[nH]c2ccccc12	KCNQ1 pot 29, hERG protect 20
O=C(Nc1cccc(-c2cccc(F)c2)c1)C1CCN(Cc2ccco2)CC1	Kir21 block -4.91
CC(C)(C)C(=O)NC(=S)NNC(=O)c1ccc(-c2ccccc2)cc1	KCNQ1 pot 66, hERG protect 6.3
NC1=NC(c2ccc(F)cc2)n2c(nc3ccccc32)N1 (centres undefined)	none
COc1cc([C@@H]2c3cc4c(cc3[C@@H](NC3CCN(Cc5ccccc5)CC3)[C@H]3COC(=O)[C@H]23)OCO4)cc(OC)c1O	none (no result: KCNK3 block)
COc1cccc(CNC23CC4CC(CC(C4)C2)C3)c1OCc1ccccc1	KCNQ1 block 6
O=[N+]([O-])/C=C/c1cc2ccccc2[nH]1	KCNQ1 block 6
Cc1nc2scc(C)n2c(=O)c1S(=O)(=O)NCc1ccc(F)cc1	none
CS(=O)(=O)c1ccccc1C(=O)Nc1cccc2ncccc12	none
CCC(C)N1CCN(C(=O)c2cc(OC)cc(OC)c2)CC1 (centres undefined)	hERG protect 5.2
c1ccc(-c2ccccc2OCCCN2CCCC2)cc1	Kir21 block -4.21
COC(=O)CNC(c1ccccc1Cl)c1cc(Br)ccc1NS(=O)(=O)c1ccc(C)cc1 (centres undefined)	KCNK9 block -6.8
CCOC(=O)c1ccc(N2C(=O)c3n[nH]c(C)c3C2c2ccc(O)cc2)cc1 (centres undefined)	KCNK9 block -7.1
COc1cccc(C2(O)CCN(C(=O)C3CCC3)CC2)c1	hERG protect 4.8
Cc1ccc(NC(=O)c2ccc(C)cc2)cc1	none
COc1ccc(C(=O)NC(=S)NNC(=O)c2cccc(C)c2)cc1	KCNQ1 pot 62
COc1ccc(-c2ccnc(SCC(=O)c3ccc(OC)c(OC)c3)n2)cc1	none
O=C(NCc1nc2ccccc2[nH]1)c1ccc(S(=O)(=O)N2CCCC2)cc1	hERG protect 8.1
Cc1cccc(NC(=O)C2CC3CCC2C3)c1C (centres undefined)	none
COc1cc(N/N=C/c2ccc(N(C)C)cc2)ncn1	none
O=C(NNc1ccccc1Br)C(O)(c1cccc(C(F)(F)F)c1)c1cccc(C(F)(F)F)c1	KCNK9 block -8.26
COc1ccc(C(=O)Oc2cc(/C=N/NS(=O)(=O)c3ccccc3)ccc2OC)cc1	none
CC(c1ccccc1)N1C(=O)c2ccc(C(=O)Nc3ccccc3C(=O)O)cc2C1=O (centres undefined)	none
CCn1cc(/C=C(\NC(=O)c2ccccc2OC)C(=O)NCCCN2CCOCC2)c2ccccc21	none
C=CCN(CC=C)C(=S)NC(=O)c1ccc(OC)cc1	KCNQ1 pot 13, hERG protect 28
Cc1cc(NC(=O)c2ccccc2C)n(-c2cccc(F)c2)n1	none
COc1cc2nc(Nc3ccc(F)cc3)nc(N)c2cc1OC	Kir21 block -5.9
Cc1n[nH]c(=O)c2c(NC(=O)CSc3nn(-c4ccc(F)cc4)c(=S)s3)oc(C)c12	KCNQ1 block 6
Cc1c(Cl)cccc1NC(=O)CNC(=O)CCCc1nc2ccccc2c(=O)[nH]1	none (no result: KCNQ1 pot, KCNK9 block, KCNQ1 block, hERG protect, Kir21 block)
CCn1ccnc1CN(C)Cc1nc(CCC(C)C)no1	none
Cc1ccc(C(=O)N(C)CC(=O)Nc2ccc(Cl)c(C(F)(F)F)c2)cc1S(=O)(=O)N1CCCCC1	KCNK3 block -11 (no result: KCNQ1 pot, KCNK9 block, KCNQ1 block, hERG protect, Kir21 block)
CC(=O)C1=C(c2cccc([N+](=O)[O-])c2)N(C(C)=O)n2c(C)nnc2S1	KCNQ1 block 7
Cc1ccc(NC(=S)NC(=O)c2ccc(Br)o2)c(C)c1	none
CN(/N=C/c1ccncc1)c1cnc2ccccc2n1	none
Cn1c(SCc2cccc(C#N)c2)nc2ccccc2c1=O	KCNK9 block -7
O=C(NC1CCN(C(=O)N2c3ccccc3Sc3ccccc32)CC1)c1ccco1	none
Cc1cc(-c2nn(-c3ccccc3F)cc2CN2CCN(c3ccncc3)CC2)c(C)s1	Kir21 block -4.45
